# Results of several laboratories.
# Protocols differ between the studies behind these lines.
# RPS6KA3: Ribosomal protein S6 kinase alpha-3 (RPS6KA3, Homo sapiens, UniProt P51812)
# RPS6KA3 C-terminal kinase domain: Ribosomal protein S6 kinase alpha-3, C-terminal kinase domain (RPS6KA3, Homo sapiens, UniProt P51812)
# RPS6KA3 N-terminal kinase domain: Ribosomal protein S6 kinase alpha-3, N-terminal kinase domain (RPS6KA3, Homo sapiens, UniProt P51812)
SMILES,target,test,system,conditions,quantity,value
CC(C)(C)C(=O)c1sc(NC2CCCCC2)nc1N,RPS6KA3,"enzyme activity, inhibitor",,10 µM,remaining activity,104%
Cc1ccc(C(=O)Nc2ccc(CN3CCN(C)CC3)c(C(F)(F)F)c2)cc1C#Cc1cnc2cccnn12,RPS6KA3,"enzyme activity, inhibitor",,23.5 nM,activity vs control,82%
COc1cc(/C=C/C(=O)CC(=O)/C=C/c2ccc(O)c(OC)c2)ccc1O,RPS6KA3,"enzyme activity, inhibitor",,1 µM,activity vs control,66%
CNC(=O)c1cc(Oc2ccc(NC(=O)Nc3ccc(Cl)c(C(F)(F)F)c3)cc2)ccn1,RPS6KA3,"enzyme activity, inhibitor",,0.3 µM,inhibition,22%
CCCOc1ccc([C@@H]2[C@@H](C(=O)O)[C@H](c3ccc4c(c3)OCO4)CN2CC(=O)Nc2c(CC)cccc2CC)cc1,RPS6KA3 C-terminal kinase domain,"cell-free assay, competition with immobilised ligand",,1 µM,remaining binding,76%
F[C@@H]1CCN(c2nccc(-c3cnn4ncccc34)n2)C1,RPS6KA3 C-terminal kinase domain,"binding, competition with immobilised ligand",,1 µM,remaining binding,100%
c1ccc(CNc2nc(N3CCOc4ccccc43)nc3c2CCCC3)cc1,RPS6KA3 N-terminal kinase domain,"target engagement in cells, inhibitor, chemoproteomics",,20 mM,inhibition,3.3%
CCN(CC)c1ccc(C2=NNC(=O)CC2C)cc1[N+](=O)[O-] (stereo not drawn),RPS6KA3,"enzyme activity, inhibitor",,10 µM,remaining activity,100%
FC(F)(F)Oc1cccc(-c2cnc3ccc(-c4ccncc4)nn23)c1,RPS6KA3,"enzyme activity, inhibitor, radiometric",,1 µM,activity vs control,105%
Cc1cnc(NC2CCOCC2)nc1-n1cnc(C(=O)NC(CN)c2cc(F)cc(Cl)c2)c1 (stereo not drawn),RPS6KA3,"enzyme activity, inhibitor, radiometric",,1 µM,remaining activity,21%
Cc1nc(N2CC[C@@H](O)C2)ncc1-c1cc(C(F)(F)F)cc2[nH]ncc12,RPS6KA3 C-terminal kinase domain,"binding, competition with immobilised ligand",,1 µM,remaining binding,58%
N[C@H]1CCN(c2nccc(-c3cnn4ncccc34)n2)C1,RPS6KA3 C-terminal kinase domain,"binding, competition with immobilised ligand",,1 µM,remaining binding,40%
COc1cc(Nc2c(C#N)cnc3cc(OCCCN4CCN(C)CC4)c(OC)cc23)c(Cl)cc1Cl,RPS6KA3,cell-free assay,,0.5 µM,remaining signal,80.1%
COc1cc(Nc2cnc(C#N)c(O[C@H](C)CN(C)C)n2)ncc1-c1cnn(C)c1,RPS6KA3,"enzyme activity, inhibitor, radiometric",,1 µM,remaining activity,9%
C[C@@H]1CCN(c2nccc(-c3cnn4ncccc34)n2)C1,RPS6KA3 N-terminal kinase domain,"binding, competition with immobilised ligand",,1 µM,remaining binding,74%
Clc1ccc(Nc2nnc(Cc3ccncc3)c3ccccc23)cc1,RPS6KA3,cell-free assay,,0.5 µM,remaining signal,101%
COc1cc2ncnc(Nc3ccc(Oc4ccccc4)c(C)c3C)c2cc1OC,RPS6KA3,"enzyme activity, inhibitor",,1 µM,inhibition,-1%
CC(C)(C)c1nc(-c2cccc(NS(=O)(=O)c3c(F)cccc3F)c2F)c(-c2ccnc(N)n2)s1,RPS6KA3,"enzyme activity, inhibitor, radiometric",,1 µM,remaining activity,77%
CN(c1nccc(-c2cnn3ncccc23)n1)C1CC1,RPS6KA3 C-terminal kinase domain,"binding, competition with immobilised ligand",,1 µM,remaining binding,100%
Cn1cncc1C1=CN(c2ncnc3[nH]cnc23)CCS1,RPS6KA3,"enzyme activity, inhibitor, radiometric",,50 nM,inhibition,12.3%
N#CCCc1ccc2c(c1)-c1[nH]c3ccc([N+](=O)[O-])cc3c1CC(=O)N2,RPS6KA3,cell-free assay,,0.5 µM,remaining signal,28.6%
CCCS(=O)(=O)Nc1ccc(F)c(C(=O)c2c[nH]c3ncc(-c4ccc(Cl)cc4)cc23)c1F,RPS6KA3,"enzyme activity, inhibitor",,1 µM,inhibition,< 10%
O=C(Nc1cnn(-c2csc(C(=O)NC3COC3)c2)c1)Nc1ccccc1Cl,RPS6KA3,"enzyme activity, inhibitor",,5 µM,remaining activity,101%
Cc1ccc(Nc2nccc(N(C)c3ccc4c(C)n(C)nc4c3)n2)cc1S(N)(=O)=O,RPS6KA3,"enzyme activity, inhibitor",,0.3 µM,inhibition,31%
Nc1ncnc2occ(-c3ccc(NC(=O)Nc4cc(C(F)(F)F)ccc4F)cc3)c12,RPS6KA3 C-terminal kinase domain,"cell-free assay, inhibitor",,20 µM,remaining signal,100%
CC1=C(C#N)[C@@H](c2ccc3[nH]nc(C)c3c2)C(C#N)=C(c2ccc(Cl)cc2)N1,RPS6KA3 C-terminal kinase domain,"cell-free assay, competition with immobilised ligand",,1 µM,remaining binding,86.2%
COc1cccc2c(NCc3ccccc3)nc(-n3c(N)nc4ccccc43)nc12,RPS6KA3 N-terminal kinase domain,"target engagement in cells, inhibitor, chemoproteomics",,20 mM,inhibition,34.2%
COc1ccc2c(O[C@@H]3C[C@H]4C(=O)N[C@]5(C(=O)O)CC5/C=C\CCCCC[C@H](NC(=O)OC5CCCC5)C(=O)N4C3)cc(-c3csc(NC(=O)C(C)C)n3)nc2c1C (stereo partly drawn),RPS6KA3 N-terminal kinase domain,"cell-free assay, competition with immobilised ligand",,1 µM,remaining binding,100%
CN(C)c1nccc(-c2cnc3ncccn23)n1,RPS6KA3 N-terminal kinase domain,"binding, competition with immobilised ligand",,1 µM,remaining binding,70%
CNc1cccc2cc(C(=O)Nc3ccc(C(=O)O)cc3)c(=O)[nH]c12,RPS6KA3,"enzyme activity, inhibitor",,10 µM,inhibition,2.2%
C[C@H](NC(=O)c1cnc2n1[C@](C)(Cc1ccc(C#N)cc1)C(=O)N2c1cc(Cl)c(F)c(Cl)c1)C(=O)NC1(c2ccccn2)CC1,RPS6KA3 C-terminal kinase domain,"cell-free assay, competition with immobilised ligand",,1 µM,remaining binding,100%
Nc1nc(NC2CCCCC2)sc1C(=O)c1ccccc1,RPS6KA3,"enzyme activity, inhibitor",,10 µM,remaining activity,85%
CC/C(=N\NC(=O)C(C)Nc1ccccc1)c1ccc(O)c(C)c1O (stereo not drawn),RPS6KA3,"enzyme activity, inhibitor",,0.1 µM,inhibition,45.7%
O=C1Nc2ccc(Cl)cc2C1=Cc1cc(Cl)c(O)c(Cl)c1,RPS6KA3,cell-free assay,,0.5 µM,remaining signal,96%
O=C(NCc1ncc(C(F)(F)F)cc1Cl)c1ccc2c(c1)C1(CCS(=O)(=O)CC1)[C@@H](C1CC1)N2S(=O)(=O)c1ccc(F)cc1,RPS6KA3 C-terminal kinase domain,"cell-free assay, competition with immobilised ligand",,1 µM,remaining binding,82%
CCCOc1ccc(OC)c(F)c1C(=O)c1ccc(C(=O)N[C@@H]2CNC[C@H]2NC(=O)c2ccc3[nH]ncc3c2)cc1,RPS6KA3,"enzyme activity, inhibitor",,10 µM,remaining activity,12%
COc1ccc2c(c1)O[C@H](c1ccc(OC)c(OC)c1)C[C@@H]2NC(=O)C1(c2ccc3c(c2)OC(F)(F)O3)CC1,RPS6KA3 C-terminal kinase domain,"cell-free assay, competition with immobilised ligand",,1 µM,remaining binding,93%
CNc1cc(Oc2cc(C(=O)Nc3cc(N4CCN(C)CC4)cc(C(F)(F)F)c3)ccc2C)ncn1,RPS6KA3 C-terminal kinase domain,"target engagement in cells, inhibitor, chemoproteomics",Huh-7,1 µM,inhibition,-50.6%
Oc1cccc(-c2nc(N3CCOCC3)c3oc4ncccc4c3n2)c1,RPS6KA3,"enzyme activity, inhibitor",,10 µM,remaining activity,96%
CN(C)C1CCN(CC#Cc2nn(C3CCCC3)c3nc(NCc4ccccc4)ncc23)C1 (stereo not drawn),RPS6KA3,"enzyme activity, inhibitor, FRET",,0.1 µM,inhibition,5%
CC1CCCN1c1nccc(-c2cnn3ncccc23)n1 (stereo not drawn),RPS6KA3 C-terminal kinase domain,"binding, competition with immobilised ligand",,1 µM,remaining binding,100%
CN(C)C(=O)Cn1cc(-c2nc([C@@](C)(c3ccc(-c4cnc(N)nc4)cc3)C3CC3)no2)cn1,RPS6KA3 N-terminal kinase domain,"cell-free assay, competition with immobilised ligand",,1 µM,remaining binding,83%
